What was measured:
Type in all cases: functional
[1] = Growth inhibition of human OVCAR4 cells assessed as cell growth at 10^-6 M after 48 hrs by SRB assay; settings: OVCAR-4, 48 h, read-out: Activity
SNB-75 = test: Cytotoxicity against human SNB75 cells after 48 hrs by SRB assay; settings: SNB-75, 48 h
Procedure, shortened: (§1)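 NCI 60-cell-line panel of human tumour lines from nine cancer types. Continuous 48 h exposure at five 10-fold dilutions from 10^-4 to 10^-8 M, with 5-FU as positive control. SRB protein stain read spectrophotometrically at time zero, untreated control and each concentration. GI50, TGI and LC50 were derived from the [(Ti−Tz)/(C−Tz)]×100 growth relations, and out-of-range values are given as > or < the tested limits.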

[2] = Growth inhibition of human UACC62 cells assessed as cell growth at 10^-8 M after 48 hrs by SRB assay; settings: UACC-62, 48 h, read-out: Activity
KM12 = test: Growth inhibition of human KM12 cells assessed as cell growth at 10^-7 M after 48 hrs by SRB assay; settings: KM12, 48 h, read-out: Activity
DU-145 = test: Growth inhibition of human DU145 cells assessed as cell growth at 10^-8 M after 48 hrs by SRB assay; settings: DU-145, 48 h, read-out: Activity
[3] = Growth inhibition of human NCI-ADR-RES cells assessed as cell growth at 10^-8 M after 48 hrs by SRB assay; settings: read-out: Activity
T47D [4] = test: Cytotoxicity against human T47D cells after 48 hrs by SRB assay
Procedure, shortened: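 NCI 60-cell-line panel, 48 h continuous exposure to five 10-fold dilutions from 10^-4 to 10^-8 M. SRB protein staining was read spectrophotometrically, with time-zero, untreated-control and treated absorbances. GI50, TGI and LC50 were derived from the percentage-growth formulas. Values outside the tested range are expressed as more or less than the maximum or minimum concentration.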

[5] = Growth inhibition of human RXF393 cells assessed as cell growth at 10^-5 M after 48 hrs by SRB assay; settings: RXF 393, 48 h, read-out: Activity
[6] = Growth inhibition of human OVCAR5 cells assessed as cell growth at 10^-7 M after 48 hrs by SRB assay; settings: OVCAR-5, 48 h, read-out: Activity
SN12C = test: Growth inhibition of human SN12C cells assessed as cell growth at 10^-7 M after 48 hrs by SRB assay; settings: read-out: Activity
SR = test: Growth inhibition of human SR cells assessed as cell growth at 10^-8 M after 48 hrs by SRB assay; settings: read-out: Activity
PC-3 = test: Cytotoxicity against human PC3 cells after 48 hrs by SRB assay; settings: PC-3, 48 h; procedure, shortened: as §1
[7] = Cytotoxicity against human OVCAR5 cells after 48 hrs by SRB assay; settings: OVCAR-5, 48 h; procedure, shortened: as §1
[8] = Growth inhibition of human MOLT4 cells assessed as cell growth at 10^-7 M after 48 hrs by SRB assay; settings: MOLT-4, 48 h, read-out: Activity
[9] = Growth inhibition of human RXF393 cells assessed as cell growth at 10^-8 M after 48 hrs by SRB assay; settings: RXF 393, 48 h, read-out: Activity
NCI-H460 [10] = test: Growth inhibition of human NCI-H460 cells assessed as cell growth at 10^-8 M after 48 hrs by SRB assay; settings: NCI-H460, 48 h, read-out: Activity
COLO 205 = test: Growth inhibition of human COLO205 cells assessed as cell growth at 10^-5 M after 48 hrs by SRB assay; settings: COLO 205, 48 h, read-out: Activity
Procedure, shortened: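 Five-dose NCI panel protocol. Each dose (10^-4 to 10^-8 M, 10-fold steps) was given as 48 h continuous exposure, and protein was measured by SRB staining. Percentage growth at each level is [(Ti−Tz)/(C−Tz)]×100, where Tz is time-zero absorbance and C is untreated control.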

MOLT-4 = test: Cytotoxicity against human MOLT4 cells after 48 hrs by SRB assay; settings: MOLT-4, 48 h; procedure, shortened: as §1
SW-620 = test: Growth inhibition of human SW620 cells assessed as cell growth at 10^-7 M after 48 hrs by SRB assay; settings: SW-620, 48 h, read-out: Activity
M14 = test: Growth inhibition of human M14 cells assessed as cell growth at 10^-7 M after 48 hrs by SRB assay; settings: M14, 48 h, read-out: Activity
[11] = Cytotoxicity against human Hs578T cells after 48 hrs by SRB assay; settings: Hs-578T; procedure, shortened: as §1
HOP-92 = test: Cytotoxicity against human HOP92 cells after 48 hrs by SRB assay; settings: HOP-92, 48 h; procedure, shortened: as §1
SK-MEL-28 = test: Growth inhibition of human SK-MEL-28 cells assessed as cell growth at 10^-4 M after 48 hrs by SRB assay; settings: SK-MEL-28, 48 h, read-out: Activity
T47D [12] = test: Growth inhibition of human T47D cells assessed as cell growth at 10^-4 M after 48 hrs by SRB assay; settings: read-out: Activity
NCI-H460 [13] = test: Cytotoxicity against human NCI-H460 cells after 48 hrs by SRB assay; settings: NCI-H460, 48 h; procedure, shortened: as §1
HT-29 = test: Growth inhibition of human HT-29 cells assessed as cell growth at 10^-7 M after 48 hrs by SRB assay; settings: HT-29, 48 h, read-out: Activity
[14] = read-out: LC50 (the source's name)
[15] = read-out: pLC50 (the source's name) (converted)

SMILES: Cc1ccc(-c2nc3ccc(Cl)cc3c(=O)n2/N=C/c2ccccc2)cc1
- growth at 1 µM [1]: 101%
- GI50 (SNB-75; read-out: GI50): 1.39 µM
- CC50 (SNB-75; [14]): > 100 µM
- TGI (SNB-75; read-out: TGI): 4.74 µM
- GI50 (SNB-75; read-out: pGI50 (converted)): 1.38 µM
- CC50 (SNB-75; [15]): > 100 µM
- TGI (SNB-75; read-out: pTGI (converted)): 4.79 µM
- growth at 0.01 µM [2]: 93%
- growth at 0.1 µM (KM12): 97%
- growth at 0.01 µM (DU-145): 97%
- growth at 0.01 µM [3]: 98%
- GI50 (T47D [4]; read-out: GI50): 3.82 µM
- CC50 (T47D [4]; [14]): > 100 µM
- TGI (T47D [4]; read-out: TGI): > 100 µM
- GI50 (T47D [4]; read-out: pGI50 (converted)): 3.8 µM
- CC50 (T47D [4]; [15]): > 100 µM
- TGI (T47D [4]; read-out: pTGI): > 100 µM
- growth at 10 µM [5]: 41%
- growth at 0.1 µM [6]: 88%
- growth at 0.1 µM (SN12C): 92%
- growth at 0.01 µM (SR): 96%
- GI50 (PC-3; read-out: GI50): 83 µM
- CC50 (PC-3; [14]): > 100 µM
- TGI (PC-3; read-out: TGI): > 100 µM
- GI50 (PC-3; read-out: pGI50 (converted)): 83.2 µM
- CC50 (PC-3; [15]): > 100 µM
- TGI (PC-3; read-out: pTGI): > 100 µM
- GI50 ([7]; read-out: GI50): > 100 µM
- CC50 [7, 14]: > 100 µM
- TGI ([7]; read-out: TGI): > 100 µM
- GI50 ([7]; read-out: pGI50 (converted)): > 100 µM
- CC50 [7, 15]: > 100 µM
- TGI ([7]; read-out: pTGI): > 100 µM
- growth at 0.1 µM [8]: 96%
- growth at 0.01 µM [9]: 97%
- growth at 0.01 µM (NCI-H460 [10]): 100%
- growth at 10 µM (COLO 205): 47%
- GI50 (MOLT-4; read-out: GI50): > 100 µM
- CC50 (MOLT-4; [14]): > 100 µM
- TGI (MOLT-4; read-out: TGI): > 100 µM
- GI50 (MOLT-4; read-out: pGI50 (converted)): > 100 µM
- CC50 (MOLT-4; [15]): > 100 µM
- TGI (MOLT-4; read-out: pTGI): > 100 µM
- growth at 0.1 µM (SW-620): 93%
- growth at 0.1 µM (M14): 96%
- GI50 ([11]; read-out: GI50): 2.62 µM
- LC50 (concentration giving 50% net cell kill) ([11]; read-out: LC50): > 100 µM
- TGI ([11]; read-out: TGI): 17.2 µM
- GI50 ([11]; read-out: pGI50 (converted)): 2.63 µM
- LC50 (concentration giving 50% net cell kill) ([11]; read-out: pLC50 (converted)): > 100 µM
- TGI ([11]; read-out: pTGI (converted)): 17.4 µM
- GI50 (HOP-92; read-out: GI50): 6.74 µM
- CC50 (HOP-92; [14]): > 100 µM
- TGI (HOP-92; read-out: TGI): > 100 µM
- GI50 (HOP-92; read-out: pGI50 (converted)): 6.76 µM
- CC50 (HOP-92; [15]): > 100 µM
- TGI (HOP-92; read-out: pTGI): > 100 µM
- growth at 100 µM (SK-MEL-28): 27%
- growth at 100 µM (T47D [12]): 14%
- GI50 (NCI-H460 [13]; read-out: GI50): 3.68 µM
- CC50 (NCI-H460 [13]; [14]): > 100 µM
- TGI (NCI-H460 [13]; read-out: TGI): > 100 µM
- GI50 (NCI-H460 [13]; read-out: pGI50 (converted)): 3.72 µM
- CC50 (NCI-H460 [13]; [15]): > 100 µM
- TGI (NCI-H460 [13]; read-out: pTGI): > 100 µM
- growth at 0.1 µM (HT-29): 93%
